Measured values: ChEMBL document CHEMBL1129728, “Structure-based design and synthesis of substituted 2-butanols as nonpeptidic inhibitors of HIV protease: secondary amide series” (J Med Chem, 1996)

How the values were obtained:
[1] = biological target: T1, Human immunodeficiency virus type 1 protease (Human immunodeficiency virus 1, UniProt Q72874); experiment: (§1) Inhibitory activity against HIV PR in HIV-1 infected CEM-SS cell lines; format: cell-based
[2] = biological target: Human immunodeficiency virus type 1 protease (Human immunodeficiency virus 1) (UniProt Q72874); experiment: Inhibitory activity against HIV-1 PR in HIV-1 infected CEM-SS cell lines; activity @ 10 uM; format: cell-based
[3] = biological target: T1, Human immunodeficiency virus type 1 protease; experiment: as §1; format: cell-based; remark: listed apart in the source
In short: (§2)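 Antiviral activity in HIV-1-infected CEM cells, read out by a cell viability assay run to a previously described method. Compounds were tested across a dose range, and the antiviral IC50 was taken from the dose-response curve.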

[4] = biological target: Human immunodeficiency virus type 1 protease (Human immunodeficiency virus 1) (UniProt Q72874); experiment: Inhibitory activity against HIV-1 PR in HIV-1 infected CEM-SS cell lines; activity @ 10 uM
[5] = biological target: Human immunodeficiency virus type 1 protease (Human immunodeficiency virus 1) (UniProt Q72874); experiment: Inhibitory activity against HIV PR in HIV-1 infected CEM-SS cell lines; activity @ 200 uM
[6] = biological target: Human immunodeficiency virus type 1 protease (Human immunodeficiency virus 1) (UniProt Q72874); experiment: as §1; format: cell-based; conditions: concentration not given here; in short: as §2

Structure (SMILES) | Ki [1] [µM] | IC50 [3] [µM] | other results
CC(C)(C)NC(=O)c1cc(C(C)(C)C)ccc1CCC(O)Cc1ccc2ccccc2c1C(=O)NC(C)(C)C (stereo not drawn) | 1.2 |  | 
CC(C)(C)NC(=O)c1ccccc1CC[C@H](O)CN1CCC[C@H]1C(=O)NC(C)(C)C |  |  | inhibition [2]: 10%
CC(C)(C)NC(=O)c1c(CC[C@H](O)Cc2ccc3ccccc3c2C(=O)NC(C)(C)C)ccc2ccccc12 | 0.48 |  | 
CC(C)(C)NC(=O)c1ccccc1CCC(O)Cc1ccccc1C(=O)NC(C)(C)C (stereo not drawn) | 24 |  | 
CC(C)(C)NC(=O)c1c(CC[C@@H](O)Cc2ccc3ccccc3c2C(=O)NC(C)(C)C)ccc2ccccc12 | 25 |  | 
CC(C)(C)NC(=O)c1ccccc1CC(O)CSc1ccccc1C(=O)NC(C)(C)C (stereo not drawn) | 83 |  | 
CC(C)(C)NC(=O)c1ccccc1CC(O)CSc1ccccc1NC(=O)C(C)(C)C (stereo not drawn) |  | > 200 | 
CC(C)(C)NC(=O)c1ccccc1CCC(O)Cc1ccc2ccccc2c1C(=O)NC(C)(C)C (stereo not drawn) | 2.2 |  | 
CC(C)(C)NC(=O)c1ccccc1SCC(O)Cc1ccc2ccccc2c1C(=O)NC(C)(C)C (stereo not drawn) |  | 25 | 
CC(C)(C)NC(=O)c1ccccc1C#CC(O)Cc1ccccc1C(=O)NC(C)(C)C (stereo not drawn) |  | 200 | 
CC(C)(C)NC(=O)c1cc(C(C)(C)C)ccc1CCC(O)Cc1ccc(C(C)(C)C)cc1C(=O)NC(C)(C)C (stereo not drawn) |  | 7 | 
CC(C)N1CCC(CC(O)CCc2ccccc2C(=O)NC(C)(C)C)=C(C(=O)NC(C)(C)C)C1 (stereo not drawn) |  | 70 | 
CC(C)(C)NC(=O)c1c(CCC(O)Cc2ccc3ccccc3c2C(=O)NC(C)(C)C)ccc2ccccc12 (stereo not drawn) | 1.4 |  | 
CC(C)(C)NC(=O)c1ccccc1CC[C@@H](O)CN1CCC[C@H]1C(=O)NC(C)(C)C |  |  | inhibition [4]: 10%
CC(C)(C)NC(=O)c1ccccc1/C=C/C(O)Cc1ccccc1C(=O)NC(C)(C)C (stereo not drawn) |  |  | inhibition [5]: 40%
CC(C)(C)NC(=O)c1ccccc1CCC(O)CN1CCCCC1C(=O)NC(C)(C)C (stereo in doubt; 12) |  |  | inhibition [6]: 35%
CC(C)(C)NC(=O)c1ccccc1SCC(O)c1ccccc1C(=O)NC(C)(C)C (stereo not drawn) |  | > 200 | 
CC(C)(C)NC(=O)c1ccccc1CCC(O)CN1CCCCC1C(=O)NC(C)(C)C (stereo in doubt; 11) |  |  | inhibition [6]: 20%
